Source: ChEMBL document CHEMBL2176984, “Target Selectivity of FimH Antagonists” (J Med Chem, 2012)
Active and inactive are the calls of the source. No cut-off for these calls is given here.

Key:
[1] = Cmax in mouse; format: ADME, organism-based; conditions: in vivo
[2] = target: T1, C-type lectin domain family 4 member C (Homo sapiens) (UniProt Q8WTT0); experiment: Displacement of biotinylated-TM PAA from human DLEC at 1 mM after 3 hrs by colorimetry
T1 sequence (whole entry): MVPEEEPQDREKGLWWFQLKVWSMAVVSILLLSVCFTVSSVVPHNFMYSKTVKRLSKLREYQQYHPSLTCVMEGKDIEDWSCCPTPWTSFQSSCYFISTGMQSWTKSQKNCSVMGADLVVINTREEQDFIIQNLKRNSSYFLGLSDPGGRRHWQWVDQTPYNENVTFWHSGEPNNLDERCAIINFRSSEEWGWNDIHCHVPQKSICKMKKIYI
Method in brief: (§1)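 Proteins were coated overnight at 4 °C in 20 mM HEPES pH 7.4, 150 mM NaCl and 10 mM CaCl2, then blocked with 3% BSA for 2 h at 4 °C. FimH was a CRD-thrombin-6His construct expressed in E. coli HM125; DC-SIGN and DC-SIGNR were CRD-Fc chimeras made in stably transfected CHO-K1. Compound at 1 mM final was co-added with streptavidin-HRP-coupled TM-PAA, incubated 3 h at 25 °C and 350 rpm, then read by ABTS OD 415 nm. No-antagonist signal was set to 100% and no-polymer background to 0%.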

[3] = target: T2, C-type lectin domain family 6 member A (Homo sapiens) (UniProt Q6EIG7); experiment: Displacement of biotinylated-TM PAA from human Dectin-2 at 1 mM after 3 hrs by colorimetry; method in brief: as §1
T2 sequence (whole entry): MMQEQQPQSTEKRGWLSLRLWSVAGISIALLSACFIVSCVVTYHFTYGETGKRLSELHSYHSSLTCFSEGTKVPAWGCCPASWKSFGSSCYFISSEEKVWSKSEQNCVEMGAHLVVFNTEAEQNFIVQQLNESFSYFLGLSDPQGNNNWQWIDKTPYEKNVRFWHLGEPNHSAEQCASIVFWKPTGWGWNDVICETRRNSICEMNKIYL

[4] = target: T3, C-type lectin domain family 4 member K (Homo sapiens, UniProt Q9UJ71); experiment: Displacement of biotinylated-TM PAA from human langerin at 1 mM after 3 hrs by colorimetry; method in brief: as §1
T3 sequence (Q9UJ71 whole entry, the tested form may be a part): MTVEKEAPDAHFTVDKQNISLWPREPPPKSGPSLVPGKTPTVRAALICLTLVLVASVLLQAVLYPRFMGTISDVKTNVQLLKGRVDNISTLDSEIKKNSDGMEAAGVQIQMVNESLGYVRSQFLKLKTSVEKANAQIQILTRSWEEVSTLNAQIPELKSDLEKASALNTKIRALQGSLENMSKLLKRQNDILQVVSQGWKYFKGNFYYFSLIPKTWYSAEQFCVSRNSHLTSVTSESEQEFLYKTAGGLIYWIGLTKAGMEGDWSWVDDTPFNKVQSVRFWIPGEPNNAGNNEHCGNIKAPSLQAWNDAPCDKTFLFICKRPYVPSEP

[5] = target: T4, Pulmonary surfactant-associated protein D (Homo sapiens) (UniProt P35247); experiment: Displacement of biotinylated-TM PAA from human SP-D at 1 mM after 3 hrs by colorimetry; method in brief: as §1
T4 sequence (whole entry): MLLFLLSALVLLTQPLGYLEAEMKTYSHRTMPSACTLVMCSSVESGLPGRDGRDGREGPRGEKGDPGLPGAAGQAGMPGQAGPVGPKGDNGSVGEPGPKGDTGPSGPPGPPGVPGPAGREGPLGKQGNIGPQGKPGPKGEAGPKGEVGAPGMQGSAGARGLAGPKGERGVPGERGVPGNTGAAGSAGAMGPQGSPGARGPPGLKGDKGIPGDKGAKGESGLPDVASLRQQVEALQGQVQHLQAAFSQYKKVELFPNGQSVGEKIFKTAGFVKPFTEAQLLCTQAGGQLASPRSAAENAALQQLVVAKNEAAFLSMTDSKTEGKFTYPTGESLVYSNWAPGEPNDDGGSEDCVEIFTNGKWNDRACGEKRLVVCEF

[6] = target: T5, Macrophage mannose receptor 1 (Homo sapiens) (UniProt P22897); experiment: Displacement of biotinylated-TM PAA from human MMR at 1 mM after 3 hrs by colorimetry; method in brief: as §1
T5 sequence (whole entry): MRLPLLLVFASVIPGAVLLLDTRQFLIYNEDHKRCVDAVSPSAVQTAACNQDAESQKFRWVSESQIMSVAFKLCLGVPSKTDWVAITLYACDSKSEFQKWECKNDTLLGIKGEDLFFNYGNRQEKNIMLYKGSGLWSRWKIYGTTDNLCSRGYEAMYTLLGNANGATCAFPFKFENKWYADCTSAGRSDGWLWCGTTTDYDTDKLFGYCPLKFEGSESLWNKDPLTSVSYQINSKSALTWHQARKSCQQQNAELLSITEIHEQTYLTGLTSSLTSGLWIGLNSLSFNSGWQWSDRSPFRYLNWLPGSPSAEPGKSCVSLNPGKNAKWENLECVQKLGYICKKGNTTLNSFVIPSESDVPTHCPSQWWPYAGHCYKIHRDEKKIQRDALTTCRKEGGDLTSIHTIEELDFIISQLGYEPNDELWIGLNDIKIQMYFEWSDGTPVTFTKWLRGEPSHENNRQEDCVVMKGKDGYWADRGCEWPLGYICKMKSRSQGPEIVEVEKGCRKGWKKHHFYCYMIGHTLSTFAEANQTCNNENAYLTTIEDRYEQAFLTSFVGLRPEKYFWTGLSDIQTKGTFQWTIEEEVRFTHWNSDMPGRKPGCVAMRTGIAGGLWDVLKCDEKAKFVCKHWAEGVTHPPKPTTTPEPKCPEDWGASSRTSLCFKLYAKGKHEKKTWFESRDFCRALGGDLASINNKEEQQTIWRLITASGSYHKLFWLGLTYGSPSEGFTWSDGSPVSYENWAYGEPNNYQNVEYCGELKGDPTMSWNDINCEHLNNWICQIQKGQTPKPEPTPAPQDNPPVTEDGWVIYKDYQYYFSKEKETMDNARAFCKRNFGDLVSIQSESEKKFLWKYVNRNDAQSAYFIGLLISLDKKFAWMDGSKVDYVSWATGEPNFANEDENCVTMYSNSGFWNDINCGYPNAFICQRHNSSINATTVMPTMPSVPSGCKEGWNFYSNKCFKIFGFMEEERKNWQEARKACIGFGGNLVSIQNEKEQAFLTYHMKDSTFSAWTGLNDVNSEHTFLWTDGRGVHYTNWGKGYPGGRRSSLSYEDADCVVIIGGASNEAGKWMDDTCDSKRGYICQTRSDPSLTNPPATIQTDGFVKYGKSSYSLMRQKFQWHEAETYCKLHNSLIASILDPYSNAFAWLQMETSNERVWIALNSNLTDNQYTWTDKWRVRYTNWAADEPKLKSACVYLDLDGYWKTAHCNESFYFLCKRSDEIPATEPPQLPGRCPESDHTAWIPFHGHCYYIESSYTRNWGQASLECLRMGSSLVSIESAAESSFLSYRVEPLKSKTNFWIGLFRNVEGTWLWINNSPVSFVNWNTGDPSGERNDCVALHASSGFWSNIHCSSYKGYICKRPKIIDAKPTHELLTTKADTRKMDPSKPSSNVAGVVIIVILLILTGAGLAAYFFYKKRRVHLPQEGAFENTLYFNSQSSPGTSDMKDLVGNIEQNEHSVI

[7] = target: T6, C-type lectin domain family 4 member M (Homo sapiens) (UniProt Q9H2X3); experiment: Displacement of biotinylated-TM PAA from human DC-SIGNR at 1 mM after 3 hrs by colorimetry; method in brief: as §1
T6 sequence (whole entry): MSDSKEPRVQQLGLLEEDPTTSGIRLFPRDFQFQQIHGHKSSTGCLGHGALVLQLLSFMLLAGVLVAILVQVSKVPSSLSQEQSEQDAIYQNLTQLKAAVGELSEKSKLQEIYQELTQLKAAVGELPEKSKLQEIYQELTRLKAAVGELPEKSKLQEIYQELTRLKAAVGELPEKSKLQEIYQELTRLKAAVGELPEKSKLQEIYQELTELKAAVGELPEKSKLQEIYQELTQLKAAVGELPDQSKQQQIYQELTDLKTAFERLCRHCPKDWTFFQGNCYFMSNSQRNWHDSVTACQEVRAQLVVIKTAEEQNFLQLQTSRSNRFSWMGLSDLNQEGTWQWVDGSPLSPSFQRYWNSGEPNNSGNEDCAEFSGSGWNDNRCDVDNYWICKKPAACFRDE

[8] = target: T7, CD209 antigen (Homo sapiens) (UniProt Q9NNX6); experiment: Displacement of biotinylated-TM PAA from human DC-SIGN at 1 mM after 3 hrs by colorimetry; method in brief: as §1
T7 sequence (whole entry): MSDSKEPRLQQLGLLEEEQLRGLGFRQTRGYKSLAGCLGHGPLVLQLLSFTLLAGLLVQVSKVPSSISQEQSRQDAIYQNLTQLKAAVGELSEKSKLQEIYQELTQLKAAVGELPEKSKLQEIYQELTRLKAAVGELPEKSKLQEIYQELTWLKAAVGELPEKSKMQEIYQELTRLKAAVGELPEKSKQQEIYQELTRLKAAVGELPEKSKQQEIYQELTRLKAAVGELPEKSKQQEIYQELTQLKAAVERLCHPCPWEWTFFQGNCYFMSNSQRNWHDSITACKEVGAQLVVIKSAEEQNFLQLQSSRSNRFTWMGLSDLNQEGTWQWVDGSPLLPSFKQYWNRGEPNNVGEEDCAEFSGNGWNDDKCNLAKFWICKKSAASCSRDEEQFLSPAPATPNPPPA

[9] = target: Mannose-binding protein C (Homo sapiens) (UniProt P11226); experiment: Displacement of biotinylated-TM PAA from human MBP at 1 mM after 3 hrs by colorimetry; method in brief: as §1
Mannose-binding protein C (Homo sapiens), sequence (P11226 whole entry): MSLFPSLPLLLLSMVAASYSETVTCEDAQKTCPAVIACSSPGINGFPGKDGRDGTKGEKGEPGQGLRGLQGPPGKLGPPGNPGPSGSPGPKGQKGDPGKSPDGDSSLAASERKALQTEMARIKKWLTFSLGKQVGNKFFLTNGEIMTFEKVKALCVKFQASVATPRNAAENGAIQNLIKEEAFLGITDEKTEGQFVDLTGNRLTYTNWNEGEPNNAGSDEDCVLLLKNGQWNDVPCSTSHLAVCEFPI

[10] = Displacement of biotinylated-TM PAA from Escherichia coli FimH expressed in Escherichia coli HM125 after 3 hrs by colorimetry
[11] = test system: Escherichia coli; experiment: Displacement of biotinylated-TM PAA from Escherichia coli FimH expressed in Escherichia coli HM125 at 1 mM after 3 hrs by colorimetry; method in brief: as §1
[12] = target: T3, C-type lectin domain family 4 member K; experiment: Displacement of biotinylated-TM PAA from human langerin after 3 hrs by colorimetry
[13] = target: T8, Macrophage mannose receptor 1 (Homo sapiens, UniProt P22897); experiment: Displacement of biotinylated-TM PAA from human MMR after 3 hrs by colorimetry
T8 sequence (P22897 whole entry): T5 sequence (whole entry)

| Compound | Cmax [1] [µM] | inhibition [2] | inhibition [3] | inhibition [4] | inhibition [5] | inhibition [6] | inhibition [7] | inhibition [8] | inhibition [9] | IC50 [10] [µM] | inhibition [11] | IC50 [12] [µM] | IC50 [13] [µM] |
| --- | --- | --- | --- | --- | --- | --- | --- | --- | --- | --- | --- | --- | --- |
| CCCCCCCO[C@H]1O[C@H](CO)[C@@H](O)[C@H](O)[C@@H]1O | 144 | inactive | inactive | inactive | inactive | inactive | inactive | inactive | inactive | 0.065 | Active |  |  |
| O=C(O)c1ccc(-c2ccc(O[C@H]3O[C@H](CO)[C@@H](O)[C@H](O)[C@@H]3O)c(Cl)c2)cc1 | 97 | inactive | inactive | 63% | inactive | 54% | inactive | inactive | inactive |  | Active | 1000 | 1000 |
| CN1CCN(c2c(Nc3ccc(O[C@H]4O[C@H](CO)[C@@H](O)[C@H](O)[C@@H]4O)c(Cl)c3)c(=O)c2=O)CC1 |  | inactive | inactive | inactive | inactive | inactive | inactive | inactive | inactive | 0.031 | Active |  |  |
